Assay results from different studies.
Protocols differ between the studies behind these lines.
Target: Serine/threonine-protein kinase WNK1 (WNK1, Homo sapiens, UniProt Q9H4A3)

O=C1NC(c2ccccn2)Sc2ccccc21 (stereo not shown)  remaining binding (cell-free assay; competition with immobilised ligand; 1 µM): 91%
Nc1ncc2c(n1)-c1c([nH]c3ccc(C#CC4CC4)cc13)CCCC2  remaining binding (binding; competition with immobilised ligand; 1 µM): 97%
CC(C)(O)c1cncc(-c2nc3ccc(F)cc3n2C2CC2)c1  remaining binding (cell-free assay; competition with immobilised ligand; 1 µM): 100%
c1cncc(-c2cccc(Nc3nccc(NC4CCCCC4)n3)c2)c1  remaining binding (binding; competition with immobilised ligand; 10 µM): 87%
O=C(O)[C@H]1[C@H](Cn2nnc3ccccc3c2=O)CC[C@@H]1C(=O)c1ccc(OCCC2CCOCC2)cc1  remaining binding (cell-free assay; competition with immobilised ligand; 1 µM): 100%
O=C(Nc1c[nH]nc1C(=O)NC1CCNCC1)c1cc(F)cc(F)c1  remaining binding (binding; competition with immobilised ligand; 1 µM): 100%
CN(C)c1nccc(-c2cnn3ncccc23)n1  remaining binding (binding; 1 µM): 100%
COc1cnc(Nc2cccc(S(N)(=O)=O)c2)nc1N1CCN(c2ccccc2)C(=O)C1  remaining binding (binding; competition with immobilised ligand; 1 µM): 0%
O=C(c1ccc(Nc2ncc(Cl)c(-c3ccc(Cl)s3)n2)cc1)N1CCC(N2CCCC2)CC1  remaining binding (binding; competition with immobilised ligand; 1 µM): 95%
CNC(=O)[C@@H]1CC[C@@H](n2c(-c3ccc4cnccc4c3)nc3ccc(C(=O)NCc4cccc(C(N)=O)c4)cc32)C1  remaining binding (binding; competition with immobilised ligand; 1 µM): 100%
CN(C)c1ncc(F)c(-c2cnn3ncccc23)n1  remaining binding (binding; 1 µM): 87%
O=C(NCCCN1CCOCC1)c1ccc(Nc2nccc(-c3cc4ccccc4s3)n2)cc1  remaining binding (binding; competition with immobilised ligand; 1 µM): 98%
Cc1cc(-n2nc(Cc3cc(F)cc(C(F)(F)F)c3)nc2C)ccc1C(N)=O  remaining binding (cell-free assay; competition with immobilised ligand; 1 µM): 100%
CN(C)c1nccc(-c2cnc3ncccn23)n1  remaining binding (binding; 1 µM): 100%
COc1ncc2cc3ccccc3nc2c1C#N  remaining binding (cell-free assay; competition with immobilised ligand; 5 µM): 95%
N[C@H]1CCN(c2nccc(-c3cnn4ncccc34)n2)C1  remaining binding (binding; 1 µM): 8.4%
CN(C)C(=O)Cn1cc(-c2nc([C@@](C)(c3ccc(-c4cnc(N)nc4)cc3)C3CC3)no2)cn1  remaining binding (cell-free assay; competition with immobilised ligand; 1 µM): 94%
C[C@H]1CCN(c2nccc(-c3cnn4ncccc34)n2)C1  remaining binding (binding; 1 µM): 91%
Cc1cnc(Nc2ccc(C(=O)N3CCC(N4CCCC4)CC3)cc2)nc1-c1cc2ccccc2s1  remaining binding (binding; competition with immobilised ligand; 1 µM): 90%
